Assay outcomes deposited in PubChem BioAssay by several laboratories.
PAFAH1B3 FP inh: PAFAH1B3 enzyme inhibitors, primary screen, biochemical, fluorescence polarization, human | inhibition, % at 3.39 µM | AID 492972, 2010 | recombinant PAFAH1B3, FP-rhodamine probe | 340,000 compounds, 0.28% hits;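 active = inhibition above the screen-wide average of all tested compounds plus 3 SD, cut at about 25% in these data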;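 also: 0% = enzyme with DMSO only and 100% = wells lacking PAFAH1B3 protein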
PAFAH2 FP inh: PAFAH2 enzyme inhibitors, primary screen, biochemical, fluorescence polarization, human; Platelet-activating factor acetylhydrolase 2, cytoplasmic (Homo sapiens), Q99487; recombinant PAFAH2, FP-rhodamine activity probe; inhibition, % at 3.39 µM; 340,000 compounds, 0.99% hits;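 active = inhibition above the mean over all tested compounds plus 3 SD, cut at about 30% in these data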;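 also: inhibitors block probe labeling of enzyme so polarization drops; 0% = enzyme with DMSO and 100% = wells lacking PAFAH2 protein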
PAFAH1B2 FP inh: PAFAH1B2 enzyme inhibitors, primary screen, biochemical, fluorescence polarization, human; inhibition, % at 3.39 µM; recombinant PAFAH1B2, FP-rhodamine activity probe; Platelet-activating factor acetylhydrolase IB subunit alpha2 (Homo sapiens), P68402; 340,000 compounds, 1.2% hits; AID 492953, 2010;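 active = inhibition above the mean of all tested compounds plus 3 SD, cut at about 24% in these data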;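 also: 0% = enzyme with DMSO and 100% = wells lacking PAFAH1B2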
Apaf1 inhib: inhibitors of human Apaf-1 apoptosome, primary screen, biochemical, DEVD-Rh110 fluorescence, uHTS; inhibition, % at 20 µM; Apoptotic protease-activating factor 1 (Homo sapiens), O14727; reconstituted apoptosome caspase-3 activity; 330,000 compounds, 0.71% hits; AID 489030, 2010; active = inhibition of at least 40% at 20 µM;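 also: plate controls were DMSO wells for no effect and DEVD-CHO caspase inhibitor wells for full effect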
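System: reconstituted apoptosome with Apaf-1, cytochrome c, caspase-9, procaspase-3, dATP; Signal: Rh110 fluorescence intensity; Schedule: 30 min compound preincubation, 50 min activation, room temperature; Reagent: cytochrome c trigger plus (Z-DEVD)2-Rh110 caspase-3 substrate.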
PREPL inhibitor: PREPL enzyme inhibitors, primary screen, biochemical, fluorescence polarization. Prolyl endopeptidase-like (Homo sapiens), Q4J6C6. recombinant PREPL, fluorescence polarization activity-based probe. inhibition, % at 5.96 µM. 320,000 compounds, 0.68% hits. AID 2751, 2010;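 also: 0% = enzyme with DMSO and 100% = wells lacking enzyme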
pPAFAH FP inh: pPAFAH enzyme inhibitors, primary screen, biochemical, fluorescence polarization, human; Platelet-activating factor acetylhydrolase (Homo sapiens), Q13093; recombinant pPAFAH, FP-rhodamine probe fluorescence polarization; inhibition, % at 3.39 µM; 330,000 compounds, 1.5% hits; AID 463082, 2010;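 active = inhibition above the mean inhibition across the screen plus 3 SD, cut at about 25% in these data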;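 also: inhibitors block binding of the rhodamine activity-based probe so polarization drops; 0% = enzyme with DMSO and 100% = wells lacking pPAFAH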
Target sequence (Q13093 whole entry, looked up): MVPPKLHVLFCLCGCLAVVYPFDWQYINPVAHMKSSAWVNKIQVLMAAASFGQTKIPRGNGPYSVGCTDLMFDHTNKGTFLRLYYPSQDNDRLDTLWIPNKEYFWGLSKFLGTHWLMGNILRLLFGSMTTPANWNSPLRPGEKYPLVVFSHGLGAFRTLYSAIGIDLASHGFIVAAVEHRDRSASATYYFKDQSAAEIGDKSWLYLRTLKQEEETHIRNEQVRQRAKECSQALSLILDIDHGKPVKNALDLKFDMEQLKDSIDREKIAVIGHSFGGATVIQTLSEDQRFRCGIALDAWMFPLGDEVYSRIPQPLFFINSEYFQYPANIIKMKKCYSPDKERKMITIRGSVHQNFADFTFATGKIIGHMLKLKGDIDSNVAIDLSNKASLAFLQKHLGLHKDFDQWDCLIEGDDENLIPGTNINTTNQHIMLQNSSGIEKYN
PREPL confirm: human PREPL enzyme inhibitors, confirmation, biochemical, fluorescence polarization; recombinant PREPL, fluorescence polarization activity probe; 2,000 compounds, 67% hits; AID 2803, 2010; inhibition, % at 5.96 µM; shares compounds with PREPL inhibitor;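 also: 0% = protein with DMSO and 100% = wells lacking protein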
* hit, by the source's call; / = no result shown. Shown are actives, neighbours in structure and some others; about 3.5% of the full set was active somewhere. Rule as the data show it, unless noted: active = inhibition above about 43%; inactive = the rest.

SMILES | PAFAH1B3 FP inh | PAFAH2 FP inh | PAFAH1B2 FP inh | Apaf1 inhib | PREPL inhibitor | pPAFAH FP inh | PREPL confirm
CC(C)N1CCN(c2ccc(OC[C@H]3CO[C@](Cn4cncn4)(c4ccc(Cl)cc4Cl)O3)cc2)CC1 | 13 | -24 | -3 | 23 | 57* | 5 | 46*
COC(=O)c1ccccc1N=Nc1c(C)noc1C | -1 | 3 | 1 | 2 | 12 | 0 | /
FC(F)(F)c1ccccc1NC(=S)NN=C1CCCCCC1 | / | / | / | 9 | 19 | 2 | /
COc1ccc(S(=O)(=O)Nc2cccc(Cl)c2)cc1OC | 7 | 4 | 5 | -6 | -2 | 10 | /
CCOC(=O)CN(C(=O)CSc1nnc(Cc2ccccc2)n1-c1ccc(C)cc1)c1ccccc1 | 1 | 1 | 2 | 14 | 13 | 13 | /
O=C(COc1coc(CN2CCc3ccccc32)cc1=O)N1CCCCC1 | 6 | -10 | 3 | -2 | 45* | -3 | 35
C=CCNC(=O)c1onc(CSc2ccc(C)c(C)c2)c1C(=O)O | 11 | 3 | 5 | 4 | 8 | -1 | /
O=C1C2C3C=CC(CC3)C2C(=O)N1c1cccc(C(F)(F)F)c1 (centres undefined) | -2 | -1 | 0 | -120 | -2 | 2 | /
C#CCOCCOCCOCCNc1nc(N2CCN(C(=O)C(Cc3cc4ccccc4[nH]3)n3cc(C(N)C(C)CC)nn3)CC2)nc(N2CCN(C(=O)C(Cc3cc4ccccc4[nH]3)n3cc(C(N)C(C)CC)nn3)CC2)n1 (centres undefined) | 3 | -2 | 1 | 37 | 50* | 7 | 62*
Cc1cc(/C=C2\SC(=Nc3ccc(F)cc3)NC2=O)c(C)n1-c1ccc(S(N)(=O)=O)cc1 | 16 | 10 | 4 | 29 | 54* | 15 | 53*
CN(C(=O)COC(=O)CNC(=O)c1sc2ccccc2c1Cl)C1CCS(=O)(=O)C1 (centres undefined) | 1 | 1 | 6 | 2 | 21 | 1 | /
CC1(C)OC(=O)C(=CNc2cccc(O)c2)C(=O)O1 | -2 | 0 | -4 | -9 | 2 | 15 | /
COc1ccc(OC)c(Nc2nnc(C)c(=O)[nH]2)c1 | / | / | / | 6 | -3 | -1 | /
CCN(CC)c1nc(N)c2c(N)nc3c(c2c1C#N)CC(c1ccccc1)O3 (centres undefined) | 5 | 18 | 7 | 15 | 31 | 20 | /
CN(Cc1ccco1)c1ncnc2ccc(-c3ccccc3Cl)cc12 | 1 | 2 | 7 | 13 | 45* | 17 | 20
C#CCOCCOCCOCCNc1nc(N2CCN(C(=O)[C@H]([C@@H](C)CC)n3cc([C@@H](N)CC(C)C)nn3)CC2)nc(N2CCN(C(=O)[C@H](Cc3cc4ccccc4[nH]3)n3cc([C@@H](N)C(C)CC)nn3)CC2)n1 (some centres undefined) | / | / | / | 30 | / | / | /
Cc1ccsc1/C=N/N=C1\C(=O)Nc2ccccc21 | 5 | 3 | -1 | 10 | 53* | 14 | 52*
O=C1NC(=S)S/C1=C/c1ccc(OC(=O)c2ccco2)cc1 | 5 | -3 | 0 | 9 | 65* | -4 | 69*
COc1cc(/C=C/[N+](=O)[O-])ccc1OC(=O)/C=C/c1ccc(F)cc1 | -2 | -14 | -1 | 18 | 47* | 7 | 46*
O=S(=O)(NCC(c1ccc2c(c1)OCO2)N1CCOCC1)c1ccc(F)cc1 (centres undefined) | 1 | -2 | 3 | 16 | 4 | 5 | /
Cc1ccccc1NC(=O)CSc1[nH]c(=O)cc(C)c1C#N | 11 | 15 | 3 | 2 | 6 | -1 | /
COCCn1c(-c2ccc(Br)cc2)csc1=Nc1cccnc1 | 7 | -3 | 4 | 7 | 48* | 4 | 50*
O=C(CN1CCN(c2ccccn2)CC1)Nc1cc(C(F)(F)F)ccc1Cl | 6 | 3 | -2 | 28 | 47* | -1 | 30
COc1cc(-c2nc3c[n+](CC(=O)c4ccccc4)ccc3n2C)cc(OC)c1OC | 8 | 5 | -4 | 2 | 53* | 1 | 21
